The values that follow come from ChEMBL document CHEMBL3085708, “Identification and profiling of 3,5-dimethyl-isoxazole-4-carboxylic acid [2-methyl-4-((2S,3'S)-2-methyl-[1,3']bipyrrolidinyl-1'-yl)phenyl] amide as histamine H(3) receptor antagonist for the treatment of depression” (Bioorg Med Chem Lett, 2013).

A short description of data set [1]: Tmax in Sprague-Dawley rat brain at 10 mg/kg, po. Further details: dose 10 mg/kg, route oral; call rule not given here. It is filed as ADME, organism-based. The procedure, abridged: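 Male Sprague-Dawley rats dosed 2 mg/kg iv in saline (0.5 mg/mL) and 10 mg/kg po in 0.5% MC/0.2% Tween80 (1.0 mg/mL); plasma and brain concentrations followed.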
Data set [2] can be described thus: Inhibition of cytochrome P450 (unknown origin) by mechanism-based assay. It is filed as ADME. As to conditions: human.
Data set [3] can be described thus: Drug metabolism in dog plasma at 100 ng/ml after 4 hrs. It is filed as ADME, cell-free, Canis lupus familiaris. The note with it: read-out: Drug metabolism. In short, it runs like this: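 Compound spiked into blank plasma of human, mouse, rat, rabbit, macaque and dog at 100 ng/ml, then incubated in a 37 °C water bath for up to 4 h; percent metabolized reported.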

Data set [4] can be described thus: Elimination half life in OF1 mouse brain at 10 mg/kg, po. It is filed as ADME, organism-based. More on the design: dose 10 mg/kg, route oral. As to conditions: read-out: beta t1/2 (converted). The procedure, abridged:
(§1)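 Single-dose PK; male OF1 mice and male Sprague-Dawley rats, 2 mg/kg iv and 10 mg/kg po. Mouse vehicles: iv 50% 1-methyl-2-pyrrolidinone in saline (1.0 mg/mL); po 5% DMSO/0.5% MC/0.2% Tween80 (1.0 mg/mL). Rat vehicles: iv saline (0.5 mg/mL); po 0.5% MC/0.2% Tween80 (1.0 mg/mL). Plasma and brain exposure read as AUC0-∞ and t1/2.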

Data set [5] is described as follows: Volume of distribution in OF1 mouse at 2 mg/kg, iv. The note with it: in vivo. It is filed as ADME, organism-based. Further details: dose 2 mg/kg, route intravenous. In short, it runs like this:
(§2)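 Male OF1 mice given 2 mg/kg iv (50% 1-methyl-2-pyrrolidinone in saline, 1.0 mg/mL) and 10 mg/kg po (5% DMSO/0.5% MC/0.2% Tween80, 1.0 mg/mL); plasma and brain exposure measured; B/P ratio from iv AUC.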

Data set [6] in a line: AUC (0 to infinity) in Sprague-Dawley rat brain at 10 mg/kg, po. It is filed as ADME, organism-based. Further details: time infinity, dose 10 mg/kg, route oral. In short, it runs like this:
as §1

The target in the next data set is Histamine H3 receptor (Homo sapiens, UniProt Q9Y5N1). The data set can be described thus: Inverse agonist activity at human histamine H3 receptor (445 amino acid residues) expressed in CHO cells by CRE-luciferase reporter gene assay. It is filed as functional, cell-based. On the technique in general: In a reporter assay the amount or activity of a reporter protein is the signal.
Sequence of Histamine H3 receptor (Q9Y5N1 whole entry): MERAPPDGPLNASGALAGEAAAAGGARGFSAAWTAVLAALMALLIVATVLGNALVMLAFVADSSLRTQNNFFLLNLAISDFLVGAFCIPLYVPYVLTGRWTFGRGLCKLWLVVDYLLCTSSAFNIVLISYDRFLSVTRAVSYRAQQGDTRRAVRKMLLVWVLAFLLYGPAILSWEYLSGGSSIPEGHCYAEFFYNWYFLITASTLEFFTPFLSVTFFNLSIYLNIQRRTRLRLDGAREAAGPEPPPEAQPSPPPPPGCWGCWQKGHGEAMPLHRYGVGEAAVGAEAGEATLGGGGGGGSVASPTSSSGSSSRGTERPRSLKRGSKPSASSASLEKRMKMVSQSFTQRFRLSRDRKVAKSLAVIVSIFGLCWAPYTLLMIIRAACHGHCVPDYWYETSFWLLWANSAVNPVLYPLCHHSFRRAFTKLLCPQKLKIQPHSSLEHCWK

Data set [7] is described as follows: Tmax in OF1 mouse brain at 10 mg/kg, po. It is filed as ADME, organism-based. More on the design: dose 10 mg/kg, route oral. In short, it runs like this:
as §2

A short description of data set [8]: Drug metabolism in macaque liver microsomes. As to conditions: macaca, read-out: Drug metabolism. It is filed as ADME, Microsome. In general terms: Microsomes from liver hold many membrane-bound enzymes, among them those of drug oxidation.
Data set [9] is described as follows: AUC (0 to infinity) in Sprague-Dawley rat plasma at 10 mg/kg, po. It is filed as ADME, organism-based. More on the design: time infinity, dose 10 mg/kg, route oral. In short, it runs like this: as §1
Data set [10] is described as follows: AUC (0 to infinity) in Sprague-Dawley rat brain at 2 mg/kg, iv. It is filed as ADME, organism-based. More on the design: time infinity, dose 2 mg/kg, route intravenous. In short, it runs like this:
as §1

Take `Cc1cc(N2CC[C@H](N3CCC[C@@H]3C)C2)ccc1NC(=O)c1c(C)noc1C`: the Tmax (in general, the time at which the peak concentration occurs) was found to be 1 h in data set [1] and 0.17 h in data set [7]. The “inhibition (INH)” value in data set [2] was “Not Active”. Besides, the metabolised at 4 h, 100 ng/ml in data set [3] was less than 5%. Further, the half-life in data set [4] is 4.7 h. In addition, the Vd (in general, the apparent volume that relates the amount in the body to the concentration in plasma or blood) in [5] is 1.7 L/kg. In addition, the AUC(0-inf) (as a rule, total exposure, with the tail of the curve extrapolated) in data set [6] was found to be 3400 ng·h/mL; in data set [9], 3150 ng·h/mL; in data set [10], 1200 ng·h/mL. In addition, the midpoint of the response on Histamine H3 receptor, the EC50, lay at 0.7 nM. Further, the metabolised in data set [8] is less than 5%.
